Results as given in ChEMBL document CHEMBL1122208, “Inhibitors of hepatic mixed-function oxidases. 4. Effects of benzimidazole and related compounds on aryl hydrocarbon hydroxylase activity from phenobarbitone and 3-methylcholanthrene induced rats” (J Med Chem, 1982).
Counter-ions that a name gives are not always drawn.

Legend:
[1] = molecular target: T1, aryl hydrocarbon hydroxylase (cytochrome P450 1A1) (Rattus norvegicus, UniProt P00185); assay: Inhibition of Aryl hydrocarbon hydroxylase in phenobarbitone-treated rats; details: read-out: I50
T1 sequence (P00185 whole entry): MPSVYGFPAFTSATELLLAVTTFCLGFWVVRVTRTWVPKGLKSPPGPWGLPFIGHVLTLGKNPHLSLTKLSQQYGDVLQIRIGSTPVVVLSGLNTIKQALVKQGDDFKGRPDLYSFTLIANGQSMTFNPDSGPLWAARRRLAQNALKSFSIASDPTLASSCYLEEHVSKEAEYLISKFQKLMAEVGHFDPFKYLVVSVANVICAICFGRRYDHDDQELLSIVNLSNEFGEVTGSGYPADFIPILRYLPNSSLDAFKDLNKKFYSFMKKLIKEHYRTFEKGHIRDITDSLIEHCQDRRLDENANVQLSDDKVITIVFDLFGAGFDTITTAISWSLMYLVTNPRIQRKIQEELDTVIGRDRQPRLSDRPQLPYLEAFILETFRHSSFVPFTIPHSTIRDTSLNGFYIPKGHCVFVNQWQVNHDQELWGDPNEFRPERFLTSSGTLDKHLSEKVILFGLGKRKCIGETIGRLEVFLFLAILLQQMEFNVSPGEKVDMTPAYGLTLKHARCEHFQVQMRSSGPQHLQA
Procedure, shortened: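 Microsomes from immature male Wistar rats (100-150 g) given PB 80 (mg/kg)/day ip for 3 days, starved 24 h. Incubation: BP 285 nmol, MgCl2 3.0 μmol, NADPH 0.50 μmol, protein 1.2 mg, 0.1 M K phosphate pH 7.4, 3.0 mL. Run 10 min at 37 °C. Phenol fluorescence read at ex 396/em 522 nm. I50 by linear regression over five to eight inhibitor concentrations, mean of duplicates.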

[2] = Partition coefficient (logP); type: physicochemical; details: octanol/water
[3] = molecular target: T2, Cytochrome P450 2B1 (Rattus norvegicus, UniProt P00176); assay: Inhibition of Aminopyrine N-demethylase in Phenobarbitone-treated rats; details: read-out: I50
T2 sequence (P00176 whole entry): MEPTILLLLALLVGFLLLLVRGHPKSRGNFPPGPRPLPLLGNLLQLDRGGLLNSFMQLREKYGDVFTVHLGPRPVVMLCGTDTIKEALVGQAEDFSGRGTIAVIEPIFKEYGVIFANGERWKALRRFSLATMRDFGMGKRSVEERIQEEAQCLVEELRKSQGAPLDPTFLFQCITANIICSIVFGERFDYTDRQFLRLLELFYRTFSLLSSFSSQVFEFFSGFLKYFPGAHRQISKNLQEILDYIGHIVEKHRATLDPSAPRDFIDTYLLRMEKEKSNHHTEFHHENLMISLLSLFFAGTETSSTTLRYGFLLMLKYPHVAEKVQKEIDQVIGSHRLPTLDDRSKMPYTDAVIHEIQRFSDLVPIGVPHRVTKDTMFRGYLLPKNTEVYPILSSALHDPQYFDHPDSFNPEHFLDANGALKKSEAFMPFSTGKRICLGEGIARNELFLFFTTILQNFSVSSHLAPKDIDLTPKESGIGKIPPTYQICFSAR
Procedure, shortened: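 Hepatic microsomes from immature male Wistar rats dosed with PB 80 (mg/kg)/day ip for 3 days and starved 24 h. Prepared in 0.1 M potassium phosphate pH 7.4. Aminopyrine N-demethylation followed by formaldehyde formation. Results expressed as molar I50.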

[4] = molecular target: T1, aryl hydrocarbon hydroxylase (cytochrome P450 1A1); assay: Effect on Aryl hydrocarbon hydroxylase activity in 3-methylcolanthrene-induced rat liver microsomes at 1.2x10E-3M; type: ADME, Microsome; details: 3-methylcholanthrene-induced rat liver microsomes, read-out: Control
Procedure, shortened: (§1)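 Liver microsomes from immature male Wistar rats (100-150 g) given one 3-MC dose (25 mg/kg in corn oil, ip) 3 days before sacrifice, starved 24 h. Incubation: benzo[a]pyrene 357 nmol, MgCl2 3.0 μmol, NADPH 0.50 μmol, 1.2 mg protein, 0.1 M potassium phosphate pH 7.4 (3.0 mL), 6 min, 37 °C. Compound added from 0.07 N HCl or Me2SO-water stock at near-maximal solubility. Fluorescent phenols read ex 396/em 522 nm. Value is % of solvent control, mean of three determinations.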

[5] = molecular target: T2, Cytochrome P450 2B1; assay: Interaction with cytochrome P450 in Phenobarbitone-induced rat hepatic microsomes; type: ADME, Liver; details: read-out: Ks
Procedure, shortened: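 Microsomes came from immature male Wistar rats dosed with phenobarbitone, 80 (mg/kg)/day ip for 3 days, and starved 24 h before sacrifice. Difference spectra recorded at 1 mg/mL microsomal protein. Ks obtained in duplicate from abscissal intercept of a double-reciprocal plot of ΔOD (peak-trough) against compound concentration, using five to eight concentrations.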

[6] = molecular target: T3, cytochrome P450 (cytochrome P450 1A1) (Rattus norvegicus, UniProt P00185); assay: Interaction with cytochrome P450 in 3-methylcholanthrene-induced rat hepatic microsomes; type: ADME, Liver; details: read-out: Ks
T3 sequence (P00185 whole entry): T1 sequence (P00185 whole entry)
Procedure, shortened: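 Hepatic microsomes from immature male Wistar rats given 3-MC (25 mg/kg in corn oil, ip, single dose) 3 days before sacrifice, starved 24 h. Optical difference spectra recorded at 1 mg/mL microsomal protein. Ks taken from abscissal intercept of double-reciprocal plot of ΔOD (peak-trough) vs concentration, five to eight concentrations, in duplicate.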

[7] = molecular target: T1, aryl hydrocarbon hydroxylase (cytochrome P450 1A1); assay: Effect on Aryl hydrocarbon hydroxylase activity in 3-methylcolanthrene-induced rat liver microsomes at 2.3x10E-4M; type: ADME, Microsome; details: 3-methylcholanthrene-induced rat liver microsomes, read-out: Control
Procedure, shortened: (§2)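 Liver microsomes from immature male Wistar rats (100-150 g) given one 3-MC dose (25 mg/kg in corn oil, ip) 3 days before sacrifice, starved 24 h. Incubation: BP 357 nmol, MgCl2 3.0 μmol, NADPH 0.50 μmol, protein 1.2 mg, 0.1 M K phosphate pH 7.4, 3.0 mL final volume. Run 6 min at 37 °C. Fluorescent phenols read at ex 396/em 522 nm. Activity given as % of solvent control, mean of three determinations, at roughly maximum solubility.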

[8] = molecular target: T1, aryl hydrocarbon hydroxylase (cytochrome P450 1A1); assay: Effect on Aryl hydrocarbon hydroxylase activity in 3-methylcolanthrene-induced rat liver microsomes at 4.3x10E-4M; type: ADME, Microsome; details: 3-methylcholanthrene-induced rat liver microsomes, read-out: Control; procedure, shortened: as §1
[9] = molecular target: T3, cytochrome P450 (cytochrome P450 1A1); assay: Interaction (Ks) with cytochrome P450 in 3-methylcholanthrene-induced rat hepatic microsomes; type: ADME, Liver; details: read-out: Ks
Procedure, shortened: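 Optical difference spectra recorded with microsomes from 3-MC-treated rats (25 mg/kg in corn oil, ip, 3 days) at 1 mg/mL protein. Ks taken from the abscissal intercept of double-reciprocal plots of ΔOD (peak-trough) against five to eight compound concentrations, determined in duplicate.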

[10] = molecular target: T1, aryl hydrocarbon hydroxylase (cytochrome P450 1A1); assay: Effect on Aryl hydrocarbon hydroxylase activity in 3-methylcolanthrene-induced rat liver microsomes at 3.6x10E-4M; type: ADME, Microsome; details: 3-methylcholanthrene-induced rat liver microsomes, read-out: Control; procedure, shortened: as §2
[11] = molecular target: T1, aryl hydrocarbon hydroxylase (cytochrome P450 1A1); assay: Effect on Aryl hydrocarbon hydroxylase activity in 3-methylcolanthrene-induced rat liver microsomes at 5.0x10E-5M; type: ADME, Microsome; details: 3-methylcholanthrene-induced rat liver microsomes, read-out: Control; procedure, shortened: as §2
[12] = molecular target: T1, aryl hydrocarbon hydroxylase (cytochrome P450 1A1); assay: Effect on Aryl hydrocarbon hydroxylase activity in 3-methylcolanthrene-induced rat liver microsomes at 5.9x10E-4M; type: ADME, Microsome; details: 3-methylcholanthrene-induced rat liver microsomes, read-out: Control; procedure, shortened: as §2
[13] = molecular target: T1, aryl hydrocarbon hydroxylase (cytochrome P450 1A1); assay: Effect on Aryl hydrocarbon hydroxylase activity in 3-methylcolanthrene-induced rat liver microsomes at 8x10E-4M; type: ADME, Microsome; details: 3-methylcholanthrene-induced rat liver microsomes, read-out: Control; procedure, shortened: as §1
[14] = molecular target: T1, aryl hydrocarbon hydroxylase (cytochrome P450 1A1); assay: Effect on Aryl hydrocarbon hydroxylase activity in 3-methylcolanthrene-induced rat liver microsomes at 1.7x10E-4M; type: ADME, Microsome; details: 3-methylcholanthrene-induced rat liver microsomes, read-out: Control; procedure, shortened: as §2
[15] = molecular target: T2, Cytochrome P450 2B1; assay: Interaction (Ks) with cytochrome P450 in phenobarbitone-induced rat hepatic microsomes; type: ADME, Liver; details: read-out: Ks
Procedure, shortened: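 Difference spectra recorded with microsomes from PB-treated rats (80 (mg/kg)/day ip, 3 days) at 1 mg/mL microsomal protein. Ks obtained in duplicate from double-reciprocal plots of ΔOD (peak-trough) versus five to eight ligand concentrations, using the abscissal intercept.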

[16] = molecular target: T1, aryl hydrocarbon hydroxylase (cytochrome P450 1A1); assay: Effect on Aryl hydrocarbon hydroxylase activity in 3-methylcolanthrene-induced rat liver microsomes at 5.2x10E-5M; type: ADME, Microsome; details: 3-methylcholanthrene-induced rat liver microsomes, read-out: Control; procedure, shortened: as §2

SMILES	IC50 [1]	logP [2]	IC50 [3]	Kd [5]	Kd [6]	other results
CCc1nc2ccccc2[nH]1	630 µM	2.35	670 µM			
c1ccc2[nH]cnc2c1 [BENZIMIDAZOLE]	1100 µM	1.35	980 µM	110 µM	3200 µM	activity at 0.0012 M [4]: 101%
Cc1nc2cc(C)c(C)cc2[nH]1	170 µM	2.85	370 µM	100 µM	28 µM	activity at 0.00023 M [7]: 77%
c1ccc(-c2c[nH]cn2)cc1	33 µM		7.4 µM	1.1 µM	1.7 µM	activity at 0.00043 M [8]: 83%
Cc1ccc2[nH]cnc2c1				62 µM		Kd [9]: 210 µM
CCc1nc2cc(C)c(C)cc2[nH]1	110 µM	3.35	180 µM			
CCCCCc1nc2ccccc2[nH]1	82 µM	3.85	50 µM			activity at 0.00036 M [10]: 89%
CCCCCCCCCCCc1nc2ccccc2[nH]1	18 µM	6.85	15 µM			activity at 50 µM [11]: 103%
CCCc1nc2ccccc2[nH]1	480 µM	2.85	300 µM			activity at 0.00059 M [12]: 99%
Cc1cc2nc[nH]c2cc1C [DIMEDAZOL]	97 µM	2.35	180 µM	62 µM	320 µM	activity at 0.0008 M [13]: 69%
CCCCCCCc1nc2ccccc2[nH]1	24 µM	4.85	26 µM			activity at 0.00017 M [14]: 93%
Cc1nc2ccccc2[nH]1	670 µM	1.85	1080 µM	440 µM	510 µM	
c1ccc2cc3[nH]cnc3cc2c1	84 µM		53 µM			Kd [15]: 15 µM; Kd [9]: 82 µM
CCCC(C(=O)OCCN(CC)CC)(c1ccccc1)c1ccccc1 [PROADIFEN HYDROCHLORIDE]	22 µM		8.2 µM			activity at 52 µM [16]: 105%
